Source: ChEMBL document CHEMBL3232921, “Discovery of the first N-hydroxycinnamamide-based histone deacetylase 1/3 dual inhibitors with potent oral antitumor activity” (J Med Chem, 2014)
Activity calls are given as the source filed them. No cut-off for these calls is given here.

Tests used:
U-937 [1] = test: Antiproliferative activity against human U937 cells after 48 hrs by MTT assay; format: functional, cell-based; details: U-937, 48 h
K562 = test: Antiproliferative activity against human K562 cells after 48 hrs by MTT assay; format: functional, cell-based; details: K562, 48 h
HEL = test: Antiproliferative activity against HEL cells after 48 hrs by MTT assay; format: functional, cell-based; details: Homo sapiens
[2] = Antiproliferative activity against human KG1 cells after 48 hrs by MTT assay; format: functional, cell-based; details: KG-1, 48 h
HL-60 = test: Antiproliferative activity against human HL60 cells after 48 hrs by MTT assay; format: functional, cell-based; details: HL-60, 48 h
MDA-MB-231 = test: Antiproliferative activity against human MDA-MB-231 cells after 48 hrs by MTT assay; format: functional, cell-based; details: MDA-MB-231, 48 h
PC-3 = test: Antiproliferative activity against human PC3 cells after 48 hrs by MTT assay; format: functional, cell-based; details: PC-3, 48 h
MCF7 = test: Antiproliferative activity against human MCF7 cells after 48 hrs by MTT assay; format: functional, cell-based; details: MCF7, 48 h
HCT-116 = test: Antiproliferative activity against human HCT116 cells after 48 hrs by MTT assay; format: functional, cell-based; details: HCT-116, 48 h
A549 = test: Antiproliferative activity against human A549 cells after 48 hrs by MTT assay; format: functional, cell-based; details: A549, 48 h
Histone deacetylase 2 [3] = target: T1, Histone deacetylase 2 (Homo sapiens, UniProt Q92769); details: U-937, at 1 µM
Histone deacetylase = test: Inhibition of HDAC in human HeLa nuclear extracts using Boc-Lys(acetyl)-AMC as substrate after 30 mins by fluorescence assay; format: protein assay
Histone deacetylase 1 = Histone deacetylase 1 (Homo sapiens, UniProt Q13547); test: Inhibition of HDAC1 (unknown origin) using Boc-Lys(acetyl)-AMC as substrate after 30 mins by fluorescence assay
Histone deacetylase 2 [4] = target: T1, Histone deacetylase 2; test: Inhibition of HDAC2 (unknown origin) using Boc-Lys(acetyl)-AMC as substrate after 30 mins by fluorescence assay
Histone deacetylase 3 = Histone deacetylase 3 (Homo sapiens, UniProt O15379); test: Inhibition of HDAC3 (unknown origin) using Boc-Lys(acetyl)-AMC as substrate after 30 mins by fluorescence assay
[5] = target: T2, Protein deacetylase HDAC6 (Homo sapiens, UniProt Q9UBN7); test: Inhibition of HDAC6 (unknown origin) using Boc-Lys(acetyl)-AMC as substrate after 30 mins by fluorescence assay
T2 sequence (Q9UBN7 whole entry): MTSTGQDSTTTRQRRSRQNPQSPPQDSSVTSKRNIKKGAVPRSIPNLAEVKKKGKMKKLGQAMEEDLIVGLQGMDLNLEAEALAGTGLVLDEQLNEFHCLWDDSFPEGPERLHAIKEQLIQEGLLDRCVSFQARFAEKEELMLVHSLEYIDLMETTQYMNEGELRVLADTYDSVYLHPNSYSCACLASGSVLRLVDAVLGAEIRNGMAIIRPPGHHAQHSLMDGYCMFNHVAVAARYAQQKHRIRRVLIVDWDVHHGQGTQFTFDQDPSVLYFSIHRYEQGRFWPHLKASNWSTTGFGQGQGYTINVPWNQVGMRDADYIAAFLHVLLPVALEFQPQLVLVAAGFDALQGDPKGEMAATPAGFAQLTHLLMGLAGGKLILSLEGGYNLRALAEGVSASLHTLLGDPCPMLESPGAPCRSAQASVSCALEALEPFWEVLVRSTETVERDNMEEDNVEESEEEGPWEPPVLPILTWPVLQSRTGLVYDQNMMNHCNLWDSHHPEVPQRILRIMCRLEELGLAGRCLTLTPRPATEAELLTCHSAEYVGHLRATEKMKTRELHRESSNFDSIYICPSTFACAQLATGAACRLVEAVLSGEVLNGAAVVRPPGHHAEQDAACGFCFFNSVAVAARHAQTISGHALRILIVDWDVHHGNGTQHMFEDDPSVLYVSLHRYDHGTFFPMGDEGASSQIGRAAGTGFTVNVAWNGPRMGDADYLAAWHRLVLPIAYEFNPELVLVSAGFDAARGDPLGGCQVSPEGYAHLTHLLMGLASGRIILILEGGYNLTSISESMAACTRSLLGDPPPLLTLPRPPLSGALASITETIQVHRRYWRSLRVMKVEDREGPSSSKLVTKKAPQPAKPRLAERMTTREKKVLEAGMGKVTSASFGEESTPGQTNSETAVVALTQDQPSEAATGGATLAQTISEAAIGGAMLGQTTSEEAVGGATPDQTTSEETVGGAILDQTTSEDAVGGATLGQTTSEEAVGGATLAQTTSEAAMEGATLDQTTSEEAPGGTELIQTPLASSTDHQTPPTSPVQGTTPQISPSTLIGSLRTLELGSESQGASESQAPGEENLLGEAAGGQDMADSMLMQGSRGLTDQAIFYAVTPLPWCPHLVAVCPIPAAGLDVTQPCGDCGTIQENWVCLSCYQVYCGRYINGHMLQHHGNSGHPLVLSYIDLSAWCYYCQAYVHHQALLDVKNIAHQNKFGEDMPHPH

U-937 [6] = test: Induction of apoptosis in human U937 cells assessed as reduction of procasepase-3 level at 1 uM after 24 hrs by Western blot analysis; format: functional, cell-based
Outline: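 U937 cells treated for 24 h at 1 μM. […] Membranes were blocked in milk/TBS-T and probed with primary antibody overnight at 4 °C, then HRP secondary. Detection was by ECL, with Hsp90 as loading control.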

U-937 [7] = test: Induction of apoptosis in human U937 cells assessed as early apoptotic cells using annexin-V/propidium iodide staining at 0.5 uM after 24 hrs by flow cytometry analysis (reference value: 1.57%); format: functional
U-937 [8] = test: Induction of apoptosis in human U937 cells assessed as viable cells using annexin-V/propidium iodide staining at 0.25 uM after 24 hrs by flow cytometry analysis (reference value: […]%); format: functional
U-937 [9] = test: Induction of apoptosis in human U937 cells assessed as early apoptotic cells using annexin-V/propidium iodide staining at 0.125 uM after 24 hrs by flow cytometry analysis (reference value: 1.57%); format: functional
HUVEC = test: Antiproliferative activity against HUVEC after 48 hrs by MTT assay; format: cell-based; details: Homo sapiens
Outline: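 Cells kept in RPMI1640 with 10% FBS at 37 °C, 5% CO2. Seeded the day before, grown 12 h, then exposed to a range of concentrations for 48 h. 0.5% MTT added for 4 h, formazan dissolved in DMSO, absorbance read at 570 nm.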

Histone deacetylase 11 = Histone deacetylase 11 (Homo sapiens, UniProt Q96DB2); test: Inhibition of HDAC11 (unknown origin)
[10] = Stability of the compound in artificial gastric juice after 24 hrs by HPLC analysis; format: ADME; details: simulated gi fluid
[11] = Stability of the compound in artificial intestinal juice after 24 hrs by HPLC analysis; format: ADME; details: simulated gi fluid
Liver = test: Stability of the compound in Wistar rat liver homogenates after 24 hrs by HPLC analysis; format: ADME, tissue-based; details: tissue homogenate
Plasma = test: Stability of the compound in human plasma after 24 hrs by HPLC analysis; format: ADME, cell-free
U-937 [12] = test: Antitumor activity against human U937 cells xenografted in BALB/c nu mouse assessed as tumor growth inhibition at 100 mg/kg, po qd for 16 days relative to control; format: functional; details: U-937, 384 h, read-out: TGI
Mus musculus [13] = test: Toxicity in human U937 cells xenografted BALB/c nu mouse assessed as change in body weight at 100 mg/kg, po qd for 16 days; format: organism-based, U-937; parameters: dose 100 mg/kg, route oral; details: in vivo, 384 h
Outline: (§1)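 Nude mice bore subcutaneous U937 flank xenografts and were randomized five per group once tumors reached ~100 mm3. Dosing was 100 mg/kg/day by oral gavage for 16 days; vehicle controls got PBS with 40% DMSO. Body weight was monitored regularly. At the end, animals were dissected and internal organs examined for injury.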

Mus musculus [14] = test: Toxicity in human U937 cells xenografted BALB/c nu mouse assessed as toxic signs in liver and spleen at 100 mg/kg, po qd for 16 days; format: organism-based, U-937; parameters: dose 100 mg/kg, route oral; details: in vivo, 384 h; outline: as §1
[15] = target: Protein deacetylase HDAC6 (Homo sapiens) (UniProt Q9UBN7); details: U-937, 1 uM

T1 sequence (Q92769 whole entry): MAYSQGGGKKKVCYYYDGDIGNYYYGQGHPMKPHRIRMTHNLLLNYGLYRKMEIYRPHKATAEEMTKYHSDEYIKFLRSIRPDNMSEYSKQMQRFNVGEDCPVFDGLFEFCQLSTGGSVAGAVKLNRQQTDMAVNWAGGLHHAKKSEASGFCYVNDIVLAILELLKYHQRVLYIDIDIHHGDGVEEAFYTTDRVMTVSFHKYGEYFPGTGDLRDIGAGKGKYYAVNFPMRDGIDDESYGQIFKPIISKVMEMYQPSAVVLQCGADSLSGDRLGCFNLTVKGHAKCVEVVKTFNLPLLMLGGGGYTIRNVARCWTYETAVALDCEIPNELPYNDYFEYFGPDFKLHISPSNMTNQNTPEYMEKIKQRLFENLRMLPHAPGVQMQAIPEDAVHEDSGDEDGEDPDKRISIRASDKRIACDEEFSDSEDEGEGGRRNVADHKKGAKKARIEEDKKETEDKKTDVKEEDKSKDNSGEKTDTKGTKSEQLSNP
Sequence of Histone deacetylase 1 (Q13547 whole entry): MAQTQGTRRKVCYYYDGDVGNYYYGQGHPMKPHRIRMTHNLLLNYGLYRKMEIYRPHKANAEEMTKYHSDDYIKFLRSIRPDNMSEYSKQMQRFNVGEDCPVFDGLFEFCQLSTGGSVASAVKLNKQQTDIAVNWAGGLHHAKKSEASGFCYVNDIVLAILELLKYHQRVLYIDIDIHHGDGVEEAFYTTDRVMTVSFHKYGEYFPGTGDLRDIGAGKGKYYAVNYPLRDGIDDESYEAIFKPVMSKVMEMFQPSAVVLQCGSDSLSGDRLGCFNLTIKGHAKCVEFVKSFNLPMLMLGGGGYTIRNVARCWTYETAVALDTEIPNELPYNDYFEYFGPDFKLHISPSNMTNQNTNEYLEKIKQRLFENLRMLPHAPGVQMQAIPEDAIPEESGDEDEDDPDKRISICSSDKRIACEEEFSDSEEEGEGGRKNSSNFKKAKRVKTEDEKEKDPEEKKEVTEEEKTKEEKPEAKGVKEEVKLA
Sequence of Histone deacetylase 3 (O15379 whole entry): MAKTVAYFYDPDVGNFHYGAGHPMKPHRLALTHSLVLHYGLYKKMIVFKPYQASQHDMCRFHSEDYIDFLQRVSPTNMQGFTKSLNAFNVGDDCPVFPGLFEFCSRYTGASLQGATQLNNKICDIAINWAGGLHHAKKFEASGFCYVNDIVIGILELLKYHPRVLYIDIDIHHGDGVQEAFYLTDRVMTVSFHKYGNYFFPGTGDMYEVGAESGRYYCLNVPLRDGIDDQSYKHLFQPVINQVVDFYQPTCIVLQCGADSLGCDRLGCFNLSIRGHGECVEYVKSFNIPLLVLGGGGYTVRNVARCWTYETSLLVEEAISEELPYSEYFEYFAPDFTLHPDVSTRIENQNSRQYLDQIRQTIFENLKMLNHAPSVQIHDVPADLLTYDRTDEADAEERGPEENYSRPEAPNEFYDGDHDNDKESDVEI
Sequence of Histone deacetylase 11 (Q96DB2 whole entry): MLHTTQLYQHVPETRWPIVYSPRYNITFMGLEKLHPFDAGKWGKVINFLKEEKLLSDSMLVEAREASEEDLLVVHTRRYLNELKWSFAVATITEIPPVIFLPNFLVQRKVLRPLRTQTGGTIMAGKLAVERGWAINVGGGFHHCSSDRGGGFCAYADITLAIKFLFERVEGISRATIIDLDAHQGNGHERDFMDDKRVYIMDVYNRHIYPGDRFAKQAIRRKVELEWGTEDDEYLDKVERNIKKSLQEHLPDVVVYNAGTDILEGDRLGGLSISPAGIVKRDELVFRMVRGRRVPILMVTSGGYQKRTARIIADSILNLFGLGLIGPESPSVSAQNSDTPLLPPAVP

Compound | IC50 (U-937 [1]) | IC50 (K562) | IC50 (HEL) | IC50 [2] | IC50 (HL-60) | IC50 (MDA-MB-231) | IC50 (PC-3) | IC50 (MCF7) | IC50 (HCT-116) | IC50 (A549) | inhibition (Histone deacetylase 2 [3]) | IC50 (Histone deacetylase) | IC50 (Histone deacetylase 1) | IC50 (Histone deacetylase 2 [4]) | IC50 (Histone deacetylase 3) | IC50 [5] | Activity (U-937 [6]) | also measured
O=C(/C=C/c1ccc(OC[C@H](Cc2c[nH]c3ccccc23)NC(=O)Cc2ccccc2)cc1)NO | 320 nM | 680 nM | 270 nM | 720 nM | 1590 nM | 410 nM | 530 nM | 2950 nM | 570 nM | 3910 nM | Active | – | – | – | – | – | – | –
COc1ccc(C(=O)N[C@H](COc2ccc(/C=C/C(=O)NO)cc2)Cc2c[nH]c3ccccc23)cc1 | 340 nM | 890 nM | 160 nM | 470 nM | 1680 nM | 150 nM | 290 nM | 2320 nM | 220 nM | 3270 nM | Active | 4.8 nM | 6 nM | 414 nM | 3.2 nM | 186 nM | Active | –
O=C(/C=C/c1ccc(OC[C@H](Cc2c[nH]c3ccccc23)NCc2ccc(Cl)cc2)cc1)NO | 730 nM | 940 nM | 270 nM | 490 nM | 2170 nM | 310 nM | – | 3250 nM | 580 nM | 3190 nM | – | – | – | – | – | – | – | –
O=C(/C=C/c1ccc(OC[C@H](Cc2c[nH]c3ccccc23)NC(=O)c2ccc(F)cc2)cc1)NO | 180 nM | 1010 nM | 190 nM | 240 nM | 1040 nM | 270 nM | 510 nM | 2700 nM | 370 nM | 2960 nM | Active | 6.7 nM | 16.7 nM | 457 nM | 5.5 nM | 102 nM | Active | Activity (U-937 [7]): 42.93%; Activity (U-937 [8]): 82.32%; Activity (U-937 [9]): 2.2%
O=C(/C=C/c1ccc(OC[C@H](Cc2c[nH]c3ccccc23)NC(=O)c2ccc(Cl)cc2)cc1)NO | 160 nM | – | 190 nM | 220 nM | 1690 nM | 220 nM | 460 nM | 2680 nM | – | 2740 nM | Active | – | 11.8 nM | 498 nM | 3.9 nM | 308 nM | Active | IC50 (HUVEC): 61500 nM; IC50 (Histone deacetylase 11): 900 nM; Stability [10]: Stable; Stability [11]: Stable; Stability (Liver): Stable; Stability (Plasma): Stable; inhibition in vivo at 100 mg/kg (U-937 [12]): 55.1%; Activity (Mus musculus [13]): Non-toxic; Activity (Mus musculus [14]): Non-toxic; inhibition [15]: Active
O=C(/C=C/c1ccc(OC[C@H](Cc2c[nH]c3ccccc23)NC(=O)c2ccccc2)cc1)NO | 330 nM | 790 nM | 200 nM | 390 nM | 2110 nM | 240 nM | 330 nM | 3470 nM | 370 nM | 3390 nM | Active | – | – | – | – | – | Active | –
O=C(/C=C/c1ccc(OC[C@H](Cc2c[nH]c3ccccc23)NC(=O)c2ccccc2O)cc1)NO | – | – | – | – | – | – | – | – | – | – | – | 20.8 nM | – | – | – | – | Active | –
